Laboratory results from ChEMBL document CHEMBL4842312, “Phenoxazine nucleoside derivatives with a multiple activity against RNA and DNA viruses” (Eur J Med Chem, 2021).
pEC50: −log10 of the molar value.

Columns and labels:
SARS-CoV-2 = experiment: Antiviral activity against SARS COV-2 infected in monkey vero cells assessed as reduction in virus-induced cytopathic effect preincubated with virus for 1 hr followed by cell infection and measured after 5 days by microscopic analysis; type: functional, organism-based; settings: Severe acute respiratory syndrome coronavirus 2, Vero
Vero = experiment: Cytotoxicity in African green monkey Vero cells assessed as reduction in cell viability measured after 5 days by resazurin dye based assay; settings: chlorocebus sabaeus, vero, 120 h; time 5 day
How it was run: (§1)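 Cells (about 10⁵/well, 5% FBS) were added to two-fold compound dilutions (eight concentrations from 100 μM; DMSO control) and held 5 days at 36.5 °C in CO2. Medium was then replaced with resazurin (25 μg/mL) for 4 h and stopped with SDS. Fluorescence was read at Ex 525 / Em 580–640 nm, with background wells without resazurin subtracted. Done in two replicates; CC50 calculated.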

Human alphaherpesvirus 3 [1] = experiment: Antiviral activity against thymidine kinase deficient Varicella zoster virus; type: functional, organism-based
How it was run: (§2)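 Confluent HEL cultures received 100 CCID50 or 20 PFU of virus, with 2 h adsorption before inoculum removal. Cells were then incubated with compound from 100 μM downward. Cytopathicity or plaques were scored once untreated infected controls reached completion.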

[2] = Selectivity index, ratio of CC50 for human HEL cells to EC50 for antiviral activity against thymidine kinase positive Varicella zoster virus; type: toxicity; settings: read-out: Ratio CC50/EC50
[3] = Selectivity index, ratio of CC50 for human HEL cells to EC50 for antiviral activity against thymidine kinase deficient Varicella zoster virus; type: toxicity; settings: read-out: Ratio CC50/EC50
[4] = system: Respiratory syncytial virus; experiment: Antiviral activity against Respiratory syncytial virus assessed as reduction in virus-induced cytopathic effect by MTS assay; type: functional, organism-based; settings: human respiratory syncytial virus
[5] = system: Tick-borne encephalitis virus; experiment: Antiviral activity against Tick-borne encephalitis virus infected in pig PEK cells assessed as reduction in virus plaque formation preincubated with virus for 1 hr followed by cell infection and measured after 1 hr by crystal violet staining based assay; type: functional, organism-based
Human alphaherpesvirus 3 [6] = experiment: Antiviral activity against thymidine kinase positive Varicella zoster virus; type: functional, organism-based; how it was run: as §2
MDCK = experiment: Cytotoxicity in dog MDCK cells assessed as reduction in cell viability measured after 3 days by beckman coulter counting method; type: cell-based, Canis lupus familiaris; settings: mdck, 72 h, time 3 day
How it was run: (§3)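 Cells were seeded at 5 × 10³/well, grown 24 h, then exposed to compound from 100 μM downward for 3 days at 37 °C. Cell number was counted with a Coulter counter.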

HEL = experiment: Cytotoxicity against human HEL cells assessed as reduction in cell viability measured after 3 days by beckman coulter counting method; type: cell-based; settings: 72 h, time 3 day; how it was run: as §3
Influenza A virus = experiment: Antiviral activity against Influenza A virus (H1N1) infected in MDCK cells assessed as reduction in cytopathic effect preincubated with cells for 1 hrs followed by viral addition and measured after 24 hrs by Reed-Muench method; type: functional, organism-based
How it was run: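 MDCK monolayers were pre-incubated 1 h at 37 °C with 3-fold compound dilutions (from 2 mg/mL DMSO stock), then infected at MOI 1 for 24 h. Supernatant yield was titrated by 10-fold dilutions on fresh MDCK for 72 h. Titre was read by hemagglutination with 1% chicken erythrocytes and calculated by Reed-Muench as TID50 per 100 μL.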

[7] = Selectivity index, ratio of CC50 for African green monkey Vero cells to EC50 for Antiviral activity against Chikungunya virus infected in African green monkey Vero cells; type: toxicity; settings: read-out: Ratio CC50/EC50
HEp-2 = experiment: Cytotoxicity in human Hep2 cells assessed as reduction in cell viability measured after 3 days by beckman coulter counting method; type: functional; settings: HEp-2, 72 h, time 3 day
How it was run: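 Hep2 cells seeded at 5 × 10³ cells/well and allowed to grow 24 h, then exposed to compound dilutions starting at 100 μM for 3 days at 37 °C. Cell number measured by Coulter counter.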

Human betaherpesvirus 5 [8] = experiment: Antiviral activity against Human cytomegalovirus Davis; type: functional, organism-based; settings: Human betaherpesvirus 5, Davis; how it was run: as §2
Chikungunya virus = experiment: Antiviral activity against Chikungunya virus infected in African green monkey Vero cells assessed as reduction in virus plaque formation preincubated with virus for 1 hr followed by cell infection and measured after 1 hr by crystal violet staining based assay; type: functional, organism-based
Powassan virus = experiment: Antiviral activity against Powassan virus infected in pig PEK cells assessed as reduction in virus plaque formation preincubated with virus for 1 hr followed by cell infection and measured after 1 hr by crystal violet staining based assay; type: functional, organism-based
Human betaherpesvirus 5 [9] = experiment: Antiviral activity against Human cytomegalovirus AD169; type: functional, organism-based; settings: Human betaherpesvirus 5, AD169; how it was run: as §2
[10] = Cytotoxicity in pig PEK cells assessed as reduction in cell viability measured after 5 days by resazurin dye based assay; set-up: species or system Sus scrofa, Kidney; settings: 120 h, time 5 day; how it was run: as §1
[11] = Selectivity index, ratio of CC50 for pig PEK cells to EC50 for Antiviral activity against Omsk hemorrhagic fever virus infected in pig PEK cells; type: toxicity, cell-based; settings: read-out: Ratio CC50/EC50
[12] = Selectivity index, ratio of CC50 for pig PEK cells to EC50 for Antiviral activity against Powassan virus infected in pig PEK cells; type: toxicity, cell-based; settings: read-out: Ratio CC50/EC50
[13] = Selectivity index, ratio of CC50 for pig PEK cells to EC50 for Antiviral activity against Tick-borne virus encephalitis infected in pig PEK cells; type: toxicity, cell-based; settings: read-out: Ratio CC50/EC50
[14] = system: Omsk hemorrhagic fever virus; experiment: Antiviral activity against Omsk hemorrhagic fever virus infected in pig PEK cells assessed as reduction in virus plaque formation preincubated with virus for 1 hr followed by cell infection and measured after 1 hr by crystal violet staining based assay; type: functional, organism-based
Human alphaherpesvirus 3 [15] = experiment: Antiviral activity against Varicella zoster virus assessed as inhibition of viral replication; type: functional, organism-based

COc1ccc(C(OC[C@H]2O[C@@H](n3cc4c(nc3=O)Nc3c(OCCN)cccc3O4)[C@H](O)[C@@H]2O)(c2ccccc2)c2ccc(OC)cc2)cc1
pEC50 (SARS-CoV-2): < 4.00 | CC50 (Vero): > 100 µM

CCCCCCCCCCOc1ccc2c(c1)N(C)c1nc(=O)n([C@H]3C[C@H](O)[C@@H](CO)O3)cc1O2
pEC50 (Human alphaherpesvirus 3 [1]): 4.82 | selectivity ratio [2]: > 11 | pEC50 (SARS-CoV-2): < 4.00 | selectivity ratio [3]: > 6 | pEC50 [4]: < 4.00 | pEC50 [5]: 5.27 | pEC50 (Human alphaherpesvirus 3 [6]): 4.97 | CC50 (MDCK): > 40 µM | CC50 (HEL): > 100 µM | pEC50 (Influenza A virus): 4.64 | selectivity ratio [7]: 83 | CC50 (HEp-2): > 100 µM | pEC50 (Human betaherpesvirus 5 [8]): 4.70 | CC50 (Vero): 59 µM | pEC50 (Chikungunya virus): 6.15 | pEC50 (Powassan virus): 6.35 | pEC50 (Human betaherpesvirus 5 [9]): < 4.70 | CC50 [10]: 79 µM

COc1ccc(C(OCCOCn2cc3c(nc2=O)Nc2ccccc2O3)(c2ccccc2)c2ccc(OC)cc2)cc1
pEC50 (Human alphaherpesvirus 3 [1]): < 4.00 | pEC50 (SARS-CoV-2): < 4.00 | pEC50 [4]: < 4.00 | selectivity ratio [11]: > 4 | pEC50 [5]: 4.44 | pEC50 (Human alphaherpesvirus 3 [6]): < 4.00 | CC50 (MDCK): > 100 µM | selectivity ratio [12]: > 5 | CC50 (HEL): > 100 µM | pEC50 (Influenza A virus): 4.85 | CC50 (HEp-2): > 100 µM | pEC50 (Human betaherpesvirus 5 [8]): < 4.00 | selectivity ratio [13]: > 2 | CC50 (Vero): > 100 µM | pEC50 (Chikungunya virus): < 4.30 | pEC50 (Powassan virus): 4.68 | pEC50 [14]: 4.67 | pEC50 (Human betaherpesvirus 5 [9]): < 4.00 | CC50 [10]: > 100 µM

CN1c2ccccc2Oc2cn([C@H]3C[C@H](O)[C@@H](CO)O3)c(=O)nc21
pEC50 (Human alphaherpesvirus 3 [1]): < 4.00 | pEC50 (SARS-CoV-2): < 4.00 | pEC50 [4]: < 4.00 | pEC50 [5]: 4.40 | pEC50 (Human alphaherpesvirus 3 [6]): < 4.00 | CC50 (MDCK): > 100 µM | CC50 (HEL): > 100 µM | CC50 (HEp-2): > 100 µM | pEC50 (Human betaherpesvirus 5 [8]): < 4.00 | CC50 (Vero): > 100 µM | pEC50 (Chikungunya virus): < 4.30 | pEC50 (Powassan virus): < 4.30 | pEC50 (Human betaherpesvirus 5 [9]): < 4.00 | CC50 [10]: > 100 µM

CN1c2ccccc2Oc2cn(COCCO)c(=O)nc21
pEC50 (Human alphaherpesvirus 3 [1]): < 4.00 | pEC50 (SARS-CoV-2): < 4.00 | pEC50 [4]: < 4.00 | selectivity ratio [11]: > 22 | pEC50 [5]: 4.80 | pEC50 (Human alphaherpesvirus 3 [6]): < 4.00 | CC50 (MDCK): > 100 µM | selectivity ratio [12]: > 7 | CC50 (HEL): > 100 µM | pEC50 (Influenza A virus): 4.48 | selectivity ratio [7]: > 6 | CC50 (HEp-2): > 100 µM | pEC50 (Human betaherpesvirus 5 [8]): < 4.00 | selectivity ratio [13]: > 6 | CC50 (Vero): > 100 µM | pEC50 (Chikungunya virus): 4.82 | pEC50 (Powassan virus): 4.87 | pEC50 [14]: 5.35 | pEC50 (Human betaherpesvirus 5 [9]): < 4.00 | CC50 [10]: > 100 µM

CCCCCCCCOc1ccc2c(c1)N(C)c1nc(=O)n([C@H]3C[C@H](O)[C@@H](CO)O3)cc1O2
pEC50 (Human alphaherpesvirus 3 [1]): < 4.00 | selectivity ratio [2]: 74 | pEC50 (SARS-CoV-2): < 4.00 | pEC50 [4]: < 4.00 | pEC50 [5]: 4.66 | pEC50 (Human alphaherpesvirus 3 [6]): 5.06 | CC50 (MDCK): > 100 µM | selectivity ratio [12]: > 7 | CC50 (HEL): > 100 µM | pEC50 (Influenza A virus): 3.98 | selectivity ratio [7]: > 4 | CC50 (HEp-2): > 100 µM | pEC50 (Human betaherpesvirus 5 [8]): < 4.00 | selectivity ratio [13]: > 4 | CC50 (Vero): > 100 µM | pEC50 (Chikungunya virus): 4.62 | pEC50 (Powassan virus): 4.88 | pEC50 (Human betaherpesvirus 5 [9]): < 4.00 | CC50 [10]: > 100 µM

CCCCCCCCCOc1ccc2c(c1)N(C)c1nc(=O)n([C@H]3C[C@H](O)[C@@H](CO)O3)cc1O2
pEC50 (Human alphaherpesvirus 3 [1]): < 4.70 | pEC50 (SARS-CoV-2): < 4.00 | pEC50 [4]: < 4.00 | pEC50 [5]: 5.60 | pEC50 (Human alphaherpesvirus 3 [6]): < 4.70 | CC50 (MDCK): > 100 µM | selectivity ratio [12]: > 42 | CC50 (HEL): > 100 µM | pEC50 (Influenza A virus): 4.46 | selectivity ratio [7]: > 15 | CC50 (HEp-2): > 100 µM | pEC50 (Human betaherpesvirus 5 [8]): < 4.00 | selectivity ratio [13]: > 40 | CC50 (Vero): > 100 µM | pEC50 (Chikungunya virus): 5.20 | pEC50 (Powassan virus): 5.62 | pEC50 (Human betaherpesvirus 5 [9]): < 4.00 | CC50 [10]: > 100 µM

Nc1nc2c(ncn2COCCO)c(=O)[nH]1 [ACYCLOVIR]
pEC50 (Human alphaherpesvirus 3 [15]): 8.05 | CC50 (HEL): > 300 µM

Nc1ccn(C[C@@H](CO)OCP(=O)(O)O)c(=O)n1 [CIDOFOVIR]
CC50 (HEL): > 300 µM | pEC50 (Human betaherpesvirus 5 [8]): 6.21

Nc1nc(O)c2ncn(COC(CO)CO)c2n1 [GANCICLOVIR]
CC50 (HEL): > 300 µM | pEC50 (Human betaherpesvirus 5 [8]): 5.75 | pEC50 (Human betaherpesvirus 5 [9]): 4.72

O=c1nc(NO)ccn1[C@@H]1O[C@H](CO)[C@@H](O)[C@H]1O [N-HYDROXYCYTIDINE]
pEC50 (SARS-CoV-2): 5.13 | CC50 (Vero): > 100 µM

CCC(CC)O[C@@H]1C=C(C(=O)O)C[C@H](N)[C@H]1NC(C)=O [OSELTAMIVIR CARBOXYLATE]
CC50 (MDCK): > 100 µM | pEC50 (Influenza A virus): 5.54

NC(=O)c1ncn([C@@H]2O[C@H](CO)[C@@H](O)[C@H]2O)n1 [RIBAVIRIN]
pEC50 [4]: 5.70 | CC50 (HEp-2): 250 µM
